PglD DTNB – PglD (C. jejuni) enzyme inhibition; purified PglD enzyme, DTNB colorimetric CoA detection; inhibition, % at 12.5 µM; 360,000 compounds, 0.098% hits; AID 602405; in the data active = inhibition above about 16%, passing the limit was not always enough; inconclusive = no clear call, values can overlap the other calls
Rtt109 HAT inh – inhibitors of Candida albicans Rtt109/Vps75 histone acetyltransferase; Q5AAJ8; purified Rtt109/Vps75, ThioGlo CoA-SH fluorescence, 4 h; inhibition, % at 34.9 µM; 330,000 compounds, 0.16% hits; AID 540336;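 active = inhibition of at least 50% in every replicate; inconclusive = best replicate reaches 50% inhibition but some replicates fall short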
Target sequence (Q5AAJ8 whole entry, looked up): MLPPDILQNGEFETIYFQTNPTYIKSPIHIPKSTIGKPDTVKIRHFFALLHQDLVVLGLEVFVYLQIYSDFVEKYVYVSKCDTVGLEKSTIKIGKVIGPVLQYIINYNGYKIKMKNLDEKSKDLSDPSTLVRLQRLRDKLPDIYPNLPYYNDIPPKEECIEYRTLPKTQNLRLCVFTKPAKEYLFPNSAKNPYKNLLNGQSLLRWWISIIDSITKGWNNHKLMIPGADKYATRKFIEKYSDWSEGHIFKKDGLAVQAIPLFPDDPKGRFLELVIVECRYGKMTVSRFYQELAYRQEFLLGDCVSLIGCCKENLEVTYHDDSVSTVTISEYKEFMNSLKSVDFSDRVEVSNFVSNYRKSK
PfHsp90 yeast 2 – growth inhibition of yeast expressing Plasmodium Hsp90; 310,000 compounds, 0.32% hits; inhibition, % at 9.4 µM; S. cerevisiae expressing PfHsp90, BacTiter-Glo ATP, 48 h; yeast lacking PDR1 and PDR3 efflux regulators;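 active = every replicate shows inhibition above about 80%, whatever the replicate mean, limit read from the data; inconclusive = mean inhibition reaches the set limit but some replicate falls short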
FN deposit inh – fibronectin deposition inhibition. AH1F fibroblasts, Alexa488-fibronectin deposition fluorescence, overnight. 350,000 compounds, 0.086% hits. inhibition, % at 12.6 µM;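 active = mean inhibition across replicates of 30% or more, regardless of how many single replicates reach that level; inconclusive = mean under 30% yet at least half of replicates reach 30%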
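Material – AH1F fibroblast monolayer, labelled fibronectin deposition · Reagent – labelled fibronectin 24 nM · Timing – 1 h adhesion, overnight exposure · Measured by – fluorescence at 485 nm excitation, 525 nm emission · Read-out – inhibition of fibronectin deposition signal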
SKKanGAS inh – SKKanGAS growth inhibition; 300,000 compounds, 1.3% hits; S. pyogenes SKKanGAS, kanamycin growth, BacTiter-Glo, 6 h; inhibition, % at 7.5 µM; AID 1662;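 active = mean replicate score, as percent of positive control median, at least 50; inconclusive = mean below 50 but one replicate at or above 50; inactive = mean and every replicate below 50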;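 note: strain carries kanamycin resistance gene driven by streptokinase promoter and grows in 40 µg/ml kanamycin; loss of luminescence reflects streptokinase promoter inhibition or plain growth inhibition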
CSC inhib – cancer stem cell inhibition | cancer stem cell-like cells viability, luminescence | inhibition, % at 7.5 µM | 300,000 compounds, 1.1% hits | AID 2717; in the data active = inhibition above about 75%; inconclusive = no clear call, values can overlap the other calls; tested in HMLE shEcad cells
Hits are given with their value; - = inactive; ? = inconclusive; . = no result shown. This is a sample that favours compounds with a hit; in the whole collection about 1.7% have one here.

SMILES	PglD DTNB	Rtt109 HAT inh	PfHsp90 yeast 2	FN deposit inh	SKKanGAS inh	CSC inhib
COc1ccc(NC(=O)Nc2ccc3c(c2)C(=O)N([C@H](C)CO)C[C@H](C)[C@@H](CN(C)C(=O)CCCN(C)C)OCCCC[C@H](C)O3)cc1	-	.	.	.	.	.
CCn1c2ccccc2c2nc3cc(OC)c(OC)cc3nc21	-	-	.	35	-	-
CCc1cccc2c1Sc1ccccc1CC2N1CCNCC1 (stereo not drawn)	.	-	-	-	-	79
CCN(CC)c1ccc2cc(S(=O)(=O)c3ccc(C)cc3)c(=O)oc2c1	.	-	-	-	-	99
Cc1ccc(-c2cc(C(=O)Nc3cnn(C45CC6CC(CC(C6)C4)C5)c3)no2)cc1	-	-	-	.	-	-
C[C@@H]1CN([C@H](C)CO)C(=O)c2cc(-c3cccc(C#N)c3)cnc2O[C@@H]1CN(C)C(=O)C1CC1	-	.	.	.	.	.
O=C(Nc1cc(F)ccc1F)N1CCN(c2ccnc3cc(Cl)ccc23)CC1	.	-	-	-	-	-
O=C(N/N=C\c1cccc([N+](=O)[O-])c1O)C1COc2ccccc2O1 (stereo not drawn)	-	-	-	-	-	-
Cc1ccc(C)c(N=Nc2ccc(O)c3ncccc23)c1	.	-	-	-	92	103
COc1ccc(/C=N/N(c2ccccc2)c2ccccc2)cc1O	-	-	-	.	-	80.7
C/C(=N\NC(=O)c1ccccc1-n1cccc1)c1ccccn1	-	.	.	-	.	.
CCn1c2ccccc2c2cc(NC(=O)c3cc(OC)c(OC)c(OC)c3)ccc21	-	-	-	.	-	.
CC1=NN(c2ccccc2)C(=O)/C1=C/N(C)C	-	-	-	-	-	-
CC(=O)N1[C@@H](CO)[C@@H]2c3ccccc3N(S(=O)(=O)c3ccccc3F)C[C@@H]21	-	.	.	.	.	.
O=C(CSCc1cccc(Br)c1)N/N=C/c1ccc2c(c1)OCO2	-	-	-	.	-	100
COc1cnc(-c2ccccn2)nc1NC(C)C	.	.	-	-	?	-
Cc1cc(Br)cc(/C=N/NC(=O)c2ccc3c(c2)OCO3)c1O	-	-	-	-	84	84
CCOC(=O)N1CCN(C(=O)c2ccc3c(c2)NC(=O)/C(=C/c2ccccc2)S3)CC1	-	-	-	-	93	-
CN1CCN(C(=O)c2ccc3c(c2)NC(=O)/C(=C/c2ccccc2)S3)CC1	-	-	-	-	-	-
COc1cccc(CNC(=O)[C@H]2N[C@H]3c4ccc(/C=C/c5ccccc5)c(=O)n4C[C@H]3[C@@H]2CO)c1	-	.	.	.	.	.
CCCNC(=O)Nc1ccc2c(c1)C(=O)N(C)[C@H]1CC[C@@H](CC(=O)NCc3ccccc3)O[C@@H]1CO2	-	.	.	-	.	.
C[C@@H](NC(=O)C[C@H]1C[C@H]2c3cc(NC(=O)CC4CC4)ccc3O[C@H]2[C@H](CO)O1)c1ccccc1	-	.	.	-	.	.
CN(CC(=O)Nc1ccc(C#N)cc1)Cc1ccc(Cl)cc1	-	-	-	.	-	-
COc1ccc2nc(-n3c(C)ccc3C)sc2c1	-	.	-	.	54.4	-
COc1ccc2cc(/C=N/NC(=O)c3ccc(CN(c4cccc(Cl)c4Cl)S(C)(=O)=O)cc3)c(Cl)nc2c1	-	-	-	-	-	85
SMILES	PglD DTNB	Rtt109 HAT inh	PfHsp90 yeast 2	FN deposit inh	SKKanGAS inh	CSC inhib
COCc1cn(CC[C@@H]2CC[C@@H](NC(=O)Nc3c(C)noc3C)[C@H](CO)O2)nn1	-	.	.	-	.	.
Oc1ccccc1/C=N/NC(=S)NCCc1ccccc1	-	-	-	-	96	-
C[C@H]1CN([C@@H](C)CO)C(=O)Cc2cc(NS(=O)(=O)c3ccc(F)cc3)ccc2O[C@H]1CN(C)S(=O)(=O)c1ccccc1	-	.	.	.	.	.
COc1cc([N+](=O)[O-])cc(/C=N/NC(=O)C(O)(c2ccccc2)c2ccccc2)c1O	-	-	-	-	98	-
COc1cnc(-c2ccccn2)nc1Sc1cccc(Cl)c1	-	-	-	-	66.6	-
Cc1ccc(-c2nc3cc(NS(=O)(=O)c4ccc(C)cc4)ccc3o2)cc1	-	-	-	-	85	-

Screens from PubChem.
